Test results as given in PubChem BioAssay AID485279 (Sanford-Burnham Center for Chemical Genomics, 2010).
Calls of active or inactive are those of the source.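 How the source made its calls: active means average efficacy above 50%; inactive means the rest.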

Test system: U2OS-GPR55 ERK1/2 phosphorylation, western blot
Test: downstream MAPK activation by GPR55 agonists – cell-based, U2OS-GPR55, western blot, mechanism study, SAR follow-up (AID 485279)
Settings: at 1 µM, stronger effect = higher value; for stimulation: measured here: ERK stimulation vs negative control
Method in brief: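 Material: GPR55/beta-arrestin-GFP U2OS cells | Quantity: 20 µg cytosolic lysate protein per blot lane | Measured by: Two-colour fluorescent western blot of cytosolic lysates | Times: 48 h serum starvation, then 10 min compound exposure at room temperature | Controls: LPI 10 µM reference agonist | Dosing: Single compound dose, 1 µM final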

With `CCCN(CCC)Cc1c(C(=O)NN=Cc2c[nH]c3ccccc23)nnn1-c1nonc1N` the efficacy was -65.3% (inactive) and the stimulation was 77.7%.

With `CC(C)Oc1ccc(S(=O)(=O)N2CCOCC2)cc1NC(=O)c1ccc(N2CCCC2=O)cc1` the efficacy was 103% and the stimulation was 143%.

Work on `CN(C)S(=O)(=O)c1ccc(N2CCCC2)c(C(=O)N2CCN(c3ccc([N+](=O)[O-])cc3)CC2)c1` yielded an efficacy of 63.1% and a stimulation of 141%.

Compound `Cc1occc1C(=O)Nc1ccc(OCc2ccccc2)cc1` has an efficacy of 69% and a stimulation of 127%.

For `COc1ccccc1/C=C/C(=O)NC(=S)Nc1ccc(S(=O)(=O)N(C)c2ccccc2)cc1`, the efficacy was 259% and the stimulation was 201%.

`COc1ccc(-c2csc(NC(=O)CSc3nnc4c(C)cc5ccccc5n34)n2)cc1` gave an efficacy of 79.7% and a stimulation of 133%.

Compound `COc1ccc(S(=O)(=O)N2CCOCC2)cc1NC(=O)c1cc2c(s1)CCCC2` has an efficacy of 95.6% and a stimulation of 135%.

In the case of `COc1ccc2cc(C)c3nnc(SCC(=O)Nc4nc(-c5ccc(F)cc5)cs4)n3c2c1`, the efficacy is reported as 133% and the stimulation is reported as 168%.

`Cc1cccc(N2CCN(C(=O)c3cc(S(=O)(=O)N(C)C)ccc3N3CCCC3)CC2)c1C` was tested, and the efficacy was 128% and the stimulation was 149%.
